Measurements as given in ChEMBL document CHEMBL1144601, “Synthesis and antiproliferative properties of N3/8-disubstituted 3,8-diazabicyclo[3.2.1]octane analogues of 3,8-bis[2-(3,4,5-trimethoxyphenyl)pyridin-4-yl]methyl-piperazine” (Eur J Med Chem, 2007).
Calls of active or inactive are those of the source. The rule behind the calls is not given here.

Key:
MCF7 [1] = experiment: Induction of apoptosis in human MCF7 cells up to 50 uM after 24 hrs by propidium iodide satining assay; assay type: functional, cell-based
Procedure, shortened: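 MCF-7 cells treated at 10–50 µM for 24 h were washed in PBS. They were resuspended in 0.1% sodium citrate, 0.1% Triton X-100 and 50 µg/mL propidium iodide, then kept 30 min at 4 °C in the dark. Nuclei were read by flow cytometry on a log scale with debris gated out. The % hypodiploid nuclei is from three experiments in triplicate.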

MCF7 [2] = experiment: Cell cycle arrest in MCF7 cells by accumulation at GO/G1 phase at 10 uM after 24hrs; assay type: functional, Homo sapiens
Procedure, shortened: (§1)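 MCF-7 cells grown in DMEM with 2 mM L-glutamine and 10% heat-inactivated FBS, seeded at 5×10^5 cells/well. After 24 h they were exposed to compound at 10 µM for 24 h. Cells plus supernatant were collected, stained with Nicoletti reagent and DNA content read by flow cytometry (FL2, linear amplification). Phase distribution was modelled from the histograms.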

MCF7 [3] = experiment: Cell cycle arrest in MCF7 cells by accumulation at S phase at 10 uM after 24 hrs; assay type: functional, Homo sapiens; procedure, shortened: as §1
MCF7 [4] = experiment: Cell cycle arrest in MCF7 cells by accumulation at G2/M phase at 10 uM after 24 hrs; assay type: functional, Homo sapiens; procedure, shortened: as §1
MCF7 [5] = experiment: Increase in p21/WAF1 expression level in MCF7 cells at 10 uM after 24 hrs; assay type: functional, cell-based; settings: Homo sapiens, TDE = time-dependent effect
Procedure, shortened: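 MCF-7 cells plated at 5×10^5 per 6-cm plate the day before were treated at 10 µM for various times. Lysates were made by freeze-thaw in Tris-HCl buffer with protease and phosphatase inhibitors. 30 µg protein was run on 10% SDS-PAGE and transferred to nitrocellulose. Blots were probed overnight at 4 °C with anti-p21 monoclonal (1:200), then a secondary antibody, and detected by ECL; three experiments.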

MT4 = experiment: Antiproliferative activity against human MT4 cells by MTT assay; assay type: functional, cell-based
Procedure, shortened: (§2)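 Exponentially growing cells resuspended in growth medium with serial drug dilutions; viability read by MTT after 96 h at 37 °C, with untreated controls allowed at least three rounds of multiplication. IC50 is the concentration cutting proliferation by 50%, mean ± SD of three independent determinations. Haematological lines were grown in RPMI-1640 with 10% FCS and antibiotics. Solid-tumour lines were grown in their own media with 10% FCS.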

CCRF-CEM = experiment: Antiproliferative activity against human CCRF-CEM cells by MTT assay; assay type: functional, cell-based; procedure, shortened: as §2
WIL2-NS = experiment: Antiproliferative activity against human WIL-2NS cells by MTT assay; assay type: functional, cell-based; procedure, shortened: as §2
CCRF-SB = experiment: Antiproliferative activity against human CCRF-SB cells by MTT assay; assay type: functional, cell-based; procedure, shortened: as §2
[6] = Antiproliferative activity against human CRL7065 cells by MTT assay; assay type: functional, cell-based; settings: CRL-7065; procedure, shortened: as §2
SK-MEL-28 = experiment: Antiproliferative activity against human SK-MEL-28 cells by MTT assay; assay type: functional, cell-based; procedure, shortened: as §2
MCF7 [7] = experiment: Antiproliferative activity against human MCF7 cells by MTT assay; assay type: functional, cell-based; procedure, shortened: as §2
SK-MES-1 = experiment: Antiproliferative activity against human SKMES1 cells by MTT assay; assay type: functional, cell-based; procedure, shortened: as §2
HepG2 = experiment: Antiproliferative activity against human HepG2 cells by MTT assay; assay type: functional, cell-based; procedure, shortened: as §2
DU-145 = experiment: Antiproliferative activity against human DU145 cells by MTT assay; assay type: functional, cell-based; procedure, shortened: as §2

| SMILES | Activity (MCF7 [1]) | Activity (MCF7 [2]) | Activity (MCF7 [3]) | Activity (MCF7 [4]) | Activity (MCF7 [5]) | IC50 (MT4) | IC50 (CCRF-CEM) | IC50 (WIL2-NS) | IC50 (CCRF-SB) | IC50 [6] | IC50 (SK-MEL-28) | IC50 (MCF7 [7]) | IC50 (SK-MES-1) | IC50 (HepG2) | IC50 (DU-145) |
| --- | --- | --- | --- | --- | --- | --- | --- | --- | --- | --- | --- | --- | --- | --- | --- |
| COc1cc(-c2cc(CN3CC4CCC(C3)N4Cc3ccnc(-c4cc(OC)c(OC)c(OC)c4)c3)ccn2)cc(OC)c1OC | inactive | 87% | 4.6% | 7.5% | tde | 2 µM | 2 µM | 3 µM | 3 µM | > 100 µM | 4 µM | 5 µM | 10 µM | 8 µM | 14 µM |
| Cc1cccc(-c2cc(CN3CC4CCC(C3)N4Cc3ccnc(-c4cccc(C)c4)c3)ccn2)c1 | – | – | – | – | – | > 100 µM | 18 µM | 25 µM | 18 µM | > 100 µM | 15 µM | 24 µM | 18 µM | 41 µM | 34 µM |
| Oc1ccc(-c2cc(CN3CC4CCC(C3)N4Cc3ccnc(-c4ccc(O)cc4)c3)ccn2)cc1 | – | – | – | – | – | – | 15 µM | 18 µM | 12 µM | 80 µM | 19 µM | 25 µM | 23 µM | 13 µM | 15 µM |
| Sc1ncnc2nc[nH]c12 [MERCAPTOPURINE ANHYDROUS] | – | – | – | – | – | 0.1 µM | 1 µM | 3 µM | 1 µM | > 100 µM | 15 µM | 3 µM | 58 µM | 8 µM | 2 µM |
| c1ccc(-c2cccc(CN3CC4CCC(C3)N4Cc3cccc(-c4ccccc4)c3)c2)cc1 | – | – | – | – | – | – | 12 µM | 12 µM | 10 µM | 41 µM | 15 µM | 25 µM | 10 µM | 38 µM | 14 µM |
| Clc1ccc(-c2cc(CN3CC4CCC(C3)N4Cc3ccnc(-c4ccc(Cl)cc4)c3)ccn2)cc1 | – | – | – | – | – | – | 7 µM | 29 µM | 13 µM | > 100 µM | 10 µM | 10 µM | 12 µM | 9 µM | 9 µM |
| O=[N+]([O-])c1ccc(-c2cc(CN3CC4CCC(C3)N4Cc3ccnc(-c4ccc([N+](=O)[O-])cc4)c3)ccn2)cc1 | – | – | – | – | – | – | 91 µM | > 100 µM | > 100 µM | > 100 µM | > 100 µM | > 100 µM | > 100 µM | > 100 µM | > 100 µM |
| c1ccc(-c2ccc(CN3CC4CCC(C3)N4Cc3ccc(-c4ccccc4)cc3)cc2)cc1 | – | – | – | – | – | > 100 µM | 7 µM | 11 µM | 6 µM | > 100 µM | 6 µM | 84 µM | 43 µM | 45 µM | 7 µM |
| CC[C@@]1(O)C(=O)OCc2c1cc1n(c2=O)Cc2cc3ccccc3nc2-1 [CAMPTOTHECIN] | – | – | – | – | – | 0.004 µM | 0.003 µM | 0.005 µM | 0.003 µM | 0.5 µM | 0.04 µM | 0.04 µM | 0.01 µM | 0.03 µM | 0.01 µM |
| c1ccc2c(CN3CC4CCC(C3)N4Cc3cccc4ccccc34)cccc2c1 | – | – | – | – | – | – | 8 µM | 7 µM | 7 µM | 20 µM | 13 µM | 11 µM | 17 µM | 18 µM | 80 µM |
| c1ccc(CN2CC3CCC(C2)N3Cc2ccccc2)cc1 | – | – | – | – | – | > 100 µM | 46 µM | 60 µM | 81 µM | > 100 µM | > 100 µM | > 100 µM | > 100 µM | > 100 µM | > 100 µM |
